Active and inactive are the calls of the source. The rule behind the calls is not given here.
Columns and labels:
[1] = Cytotoxicity against human Caco2 cells assessed as cell viability after 24 hrs by MTT assay; type: cell-based; settings: Caco-2 cells
Method in brief: (§1)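 Cells seeded (Caco-2 8 × 10³/well, HT1080 12 × 10⁴/well), grown to 70% confluence, serum-starved 1 h, then exposed to compound at 0.1−200 μM (eight levels) serum-free for 24 h. MTT 0.5 mg/mL for 3 h at 37 °C, formazan dissolved in DMSO, OD 540 nm; viability as % of untreated. CC50 from sigmoidal fits; three experiments, triplicate wells.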

[2] = target: Matrix metalloproteinase-9 (Homo sapiens, UniProt P14780); test: Inhibition of p-aminophenylmercuric acetate stimulated human recombinant MMP-9 using (7-methoxycoumarin-4-yl)-acetyl-pro-Leu-Gly-Leu-(3-(2,4-dinitrophenyl)-L-2,3-diaminopropionyl)-Ala-Arg-NH2 as substrate after 45 mins by fluorogenic assay
Chain of Matrix metalloproteinase-9 (P14780 whole entry): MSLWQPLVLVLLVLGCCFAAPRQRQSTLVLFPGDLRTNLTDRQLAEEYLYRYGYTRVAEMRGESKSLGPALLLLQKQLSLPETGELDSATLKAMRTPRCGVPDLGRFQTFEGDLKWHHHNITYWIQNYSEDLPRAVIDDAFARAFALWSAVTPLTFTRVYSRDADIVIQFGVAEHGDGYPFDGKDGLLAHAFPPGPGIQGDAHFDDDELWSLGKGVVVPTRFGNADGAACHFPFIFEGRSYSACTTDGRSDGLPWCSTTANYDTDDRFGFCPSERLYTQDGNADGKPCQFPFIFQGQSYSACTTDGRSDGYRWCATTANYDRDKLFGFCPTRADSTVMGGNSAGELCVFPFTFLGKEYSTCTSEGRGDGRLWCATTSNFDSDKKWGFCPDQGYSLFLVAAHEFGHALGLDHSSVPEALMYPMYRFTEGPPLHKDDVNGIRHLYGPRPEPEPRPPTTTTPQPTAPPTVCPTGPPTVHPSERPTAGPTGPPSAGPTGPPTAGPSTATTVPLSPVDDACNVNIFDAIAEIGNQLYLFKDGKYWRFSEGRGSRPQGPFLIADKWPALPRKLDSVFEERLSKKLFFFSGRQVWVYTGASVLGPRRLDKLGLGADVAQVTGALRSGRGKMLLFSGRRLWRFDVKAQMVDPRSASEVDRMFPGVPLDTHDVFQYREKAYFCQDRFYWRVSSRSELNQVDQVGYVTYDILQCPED

[3] = Cytotoxicity against human HT1080 cells assessed as cell viability after 24 hrs by MTT assay; type: cell-based; settings: HT-1080 cells; method in brief: as §1
[4] = system: Caco-2; test: Inhibition of HGF stimulated human Caco2 cells migration through matrigel membrane at 100 nM by staining based light microscopic analysis; type: functional
Method in brief: (§2)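 Matrigel-coated invasion chamber inserts, 8 μm pore membrane, 0.5 mL of 2 × 10⁵ Caco-2 cells/mL; stimulated with HGF (100 or 500 ng/mL) or PMA (10 μM) with compound (100 nM or 10 μM); 48 h invasion at 37 °C, 5% CO2. Non-invading cells swabbed off, lower-surface cells Diff-Quik stained and counted by light microscopy; normalized to stimulated control; duplicates.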

[5] = target: 72 kDa type IV collagenase (Homo sapiens, UniProt P08253); test: Inhibition of p-aminophenylmercuric acetate stimulated human recombinant MMP-2 using (7-methoxycoumarin-4-yl)-acetyl-pro-Leu-Gly-Leu-(3-(2,4-dinitrophenyl)-L-2,3-diaminopropionyl)-Ala-Arg-NH2 as substrate after 45 mins by fluorogenic assay
Chain of 72 kDa type IV collagenase (P08253 whole entry): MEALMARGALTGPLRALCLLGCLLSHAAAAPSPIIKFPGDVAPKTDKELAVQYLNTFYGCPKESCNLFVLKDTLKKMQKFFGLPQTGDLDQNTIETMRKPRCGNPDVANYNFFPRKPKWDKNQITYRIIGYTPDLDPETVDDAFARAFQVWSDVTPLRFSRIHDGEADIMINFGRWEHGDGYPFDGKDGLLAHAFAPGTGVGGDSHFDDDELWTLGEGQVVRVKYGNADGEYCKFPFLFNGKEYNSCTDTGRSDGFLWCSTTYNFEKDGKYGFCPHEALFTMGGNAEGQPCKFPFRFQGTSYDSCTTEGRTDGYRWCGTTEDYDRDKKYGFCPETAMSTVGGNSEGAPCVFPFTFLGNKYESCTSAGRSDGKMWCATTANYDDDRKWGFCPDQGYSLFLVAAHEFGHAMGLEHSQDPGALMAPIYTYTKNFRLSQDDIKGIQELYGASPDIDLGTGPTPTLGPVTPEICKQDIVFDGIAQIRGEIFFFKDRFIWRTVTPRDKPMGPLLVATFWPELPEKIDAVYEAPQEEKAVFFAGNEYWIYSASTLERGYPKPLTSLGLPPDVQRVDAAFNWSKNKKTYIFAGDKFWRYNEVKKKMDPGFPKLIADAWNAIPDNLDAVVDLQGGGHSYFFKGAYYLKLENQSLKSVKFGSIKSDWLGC

[6] = system: Caco-2; test: Induction of nitrite release in human Caco2 cells at 10 uM after 24 hrs by Griess assay; type: functional, cell-based
Method in brief: (§3)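 Compounds incubated 24 h with Caco-2 monolayers at 200 or 10 μM (n = 3). Supernatant nitrite read by Griess reaction (sulfanilamide 2% plus N-1-naphthylethylenediamine) at 4 °C, 45 min shaking, A540; nitrate measured after VCl3 reduction. Quantified against sodium nitrite/nitrate standards 3−200 μM; NOx = nitrite + nitrate.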

[7] = system: HT-1080; test: Induction of apoptosis in human HT1080 cells assessed as increase in apoptotic cell population at 10 uM after 24 hrs by Annexin V FITC staining based flow cytometry; settings: ht-1080, 24 h
Method in brief: (§4)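 Cells at 80% confluence in T25 flasks treated 24 h serum-free with compound (10 μM); vehicle-only controls. Cells washed in Hepes pH 7.4/NaCl/CaCl2 binding buffer, double-stained with Annexin V-FITC and propidium iodide 15 min at room temperature in dark, read by flow cytometry within 5 min; expressed as % of control fluorescence.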

[8] = system: HT-1080; test: Induction of apoptosis in human HT1080 cells assessed as increase in necrotic cell population at 10 uM after 24 hrs by Annexin V FITC staining based flow cytometry; settings: ht-1080, 24 h; method in brief: as §4
[9] = system: Caco-2; test: Induction of nitrate release in human Caco2 cells at 200 uM after 24 hrs by Griess assay; type: functional, cell-based; method in brief: as §3
[10] = system: Caco-2; test: Induction of apoptosis in human Caco2 cells assessed as increase in apoptotic cell population at 10 uM after 24 hrs by Annexin V FITC staining based flow cytometry; settings: caco-2, 24 h; method in brief: as §4
[11] = system: HT-1080; test: Inhibition of PMA-stimulated MMP-2 secretion in human HT1080 cells at 100 uM after 24 hrs by gelatin zymography; type: functional, cell-based
Method in brief: (§5)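 HT1080 at ~75% confluence switched to serum-free medium, pretreated 3 h with compound (100 μM; DMSO ≤0.1%), then PMA 10 μM for 24 h at 37 °C. Cleared supernatants loaded at equal protein on 2% gelatin SDS-PAGE, Triton washed, developed 48 h at 37 °C in Tris pH 7.5/CaCl2 buffer, Coomassie stained; gelatinolytic bands quantified by densitometry relative to stimulated control.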

[12] = system: Caco-2; test: Induction of nitrate release in human Caco2 cells at 10 uM after 24 hrs by Griess assay; type: functional, cell-based; method in brief: as §3
[13] = system: Caco-2; test: Induction of apoptosis in human Caco2 cells assessed as increase in necrotic cell population at 10 uM after 24 hrs by Annexin V FITC staining based flow cytometry; settings: caco-2, 24 h; method in brief: as §4
[14] = system: Caco-2; test: Inhibition of IL1beta/TNFalpha-stimulated MMP-9 secretion in human Caco2 cells at 10 uM after 24 hrs by densitometric analysis; type: functional, cell-based
Method in brief: (§6)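 Near-confluent (~75%) Caco-2 switched to serum-free medium, pretreated 30 min with compound (10 μM, DMSO <1%), then TNF-α and IL-1β 10 ng/mL for 24 h at 37 °C. Cleared supernatants normalized by Bradford protein, run on 2% gelatin SDS-PAGE, Triton washed, developed 48 h at 37 °C in Tris pH 7.5/CaCl2 buffer, Coomassie stained; lysis bands quantified by densitometry as % of cytokine-only control.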

[15] = system: Caco-2; test: Induction of nitrite release in human Caco2 cells at 200 uM after 24 hrs by Griess assay; type: functional, cell-based; method in brief: as §3
[16] = system: HT-1080; test: Inhibition of PMA-stimulated MMP-9 secretion in human HT1080 cells at 100 uM after 24 hrs by gelatin zymography; type: functional; settings: for inhibition at 100 µM: HT-1080, 24 h; method in brief: as §5
[17] = system: Caco-2; test: Inhibition of IL1beta/TNFalpha-stimulated MMP-2 secretion in human Caco2 cells at 10 uM after 24 hrs by densitometric analysis; type: functional, cell-based; method in brief: as §6
[18] = Cytotoxicity against human Caco2 cells assessed as inhibition of cell viability at 12.5 uM after 24 hrs by MTT assay; type: cell-based; settings: Caco-2 cells, read-out: INH; method in brief: as §1
[19] = Cytotoxicity against human Caco2 cells assessed as inhibition of cell viability at 2.5 uM after 24 hrs by MTT assay; type: cell-based; settings: Caco-2 cells, read-out: INH; method in brief: as §1
[20] = system: Caco-2; test: Inhibition of PMA-stimulated human Caco2 cells migration through matrigel membrane at 10 uM after 48 hrs by light microscopic analysis; type: functional; settings: Caco-2, 48 h; method in brief: as §2
[21] = Cytotoxicity against human Caco2 cells assessed as inhibition of cell viability at 100 uM after 24 hrs by MTT assay; type: cell-based; settings: Caco-2 cells, read-out: INH; method in brief: as §1
[22] = Cytotoxicity against human HT1080 cells assessed as inhibition of cell viability at 100 uM after 24 hrs by MTT assay; type: cell-based; settings: HT-1080 cells, read-out: INH; method in brief: as §1
[23] = system: Caco-2; test: Inhibition of HGF-stimulated human Caco2 cells invasion at 10 uM by light microscopic analysis; type: functional; method in brief: as §2
[24] = Cytotoxicity against human Caco2 cells assessed as inhibition of cell viability at 200 uM after 24 hrs by MTT assay; type: cell-based; settings: Caco-2 cells, read-out: INH; method in brief: as §1

| SMILES | CC50 at 24 h [1] [nM] | IC50 [2] [nM] | CC50 at 24 h [3] [nM] | inhibition at 0.1 µM [4] [%] | IC50 [5] [nM] | Activity [7] | Activity [8] | Activity [9] | Activity [10] | inhibition [11] | Activity [13] | inhibition [14] | Activity [15] | inhibition at 100 µM [16] [%] | inhibition [17] | other results |
| --- | --- | --- | --- | --- | --- | --- | --- | --- | --- | --- | --- | --- | --- | --- | --- | --- |
| O=C1NC(=O)C(c2ccc(Oc3ccccc3)cc2)(N2CCC(CO)CC2)C(=O)N1 | 47800 | 97 | 66600 | 39 | 66 | – | – | – | – | – | – | – | – | – | – | – |
| O=C1NC(=O)C(c2ccc(Oc3ccccc3)cc2)(N2CCCC(CO[N+](=O)[O-])C2)C(=O)N1 (configuration not stated) | > 12500 | 104 | 8100 | 40.7 | 179 | Non-toxic | Non-toxic | Active | Non-toxic | Active | Non-toxic | Active | Active | > 80 | inactive | Activity [6]: inactive; Activity [12]: inactive; cytotoxicity at 24 h, 12.5 µM [18]: 37% |
| O=C1NC(=O)C(c2ccc(Oc3ccccc3)cc2)(N2CCCC(CO)C2)C(=O)N1 (configuration not stated) | 33100 | 6.2 | 46400 | 55.3 | 15 | – | – | – | – | – | – | – | – | – | – | – |
| O=C1NC(=O)C(c2ccc(Oc3ccccc3)cc2)(N2CCC(CO[N+](=O)[O-])CC2)C(=O)N1 | > 12500 | 212 | 11800 | 35.8 | 219 | Non-toxic | Non-toxic | Active | Non-toxic | Active | Non-toxic | Active | Active | > 80 | inactive | Activity [6]: inactive; cytotoxicity at 24 h, 2.5 µM [19]: 12%; Activity [12]: inactive; inhibition at 10 µM [20]: 64.9% |
| O=C1NC(=O)C(c2ccc(Oc3ccccc3)cc2)(N2CCN(CCO[N+](=O)[O-])CC2)C(=O)N1 | 26000 | 92 | 12800 | 34.8 | 149 | Non-toxic | Non-toxic | Active | Non-toxic | Active | Non-toxic | Active | Active | > 80 | inactive | – |
| O=C1NC(=O)C(c2ccc(Oc3ccccc3)cc2)(N(CCO)CCO)C(=O)N1 | 8200 | 26 | 6800 | 51.2 | 3.8 | – | – | – | – | – | – | – | – | – | – | – |
| O=C1NC(=O)C(c2ccc(Oc3ccccc3)cc2)(N2CCN(CCO)CC2)C(=O)N1 | > 100000 | – | > 100000 | 46.3 | – | – | – | – | – | – | – | – | – | – | – | cytotoxicity at 24 h, 100 µM [21]: 25%; cytotoxicity at 24 h, 100 µM [22]: 33% |
| O=C1NC(=O)C(c2ccc(Oc3ccccc3)cc2)(N(CCO[N+](=O)[O-])CCO[N+](=O)[O-])C(=O)N1 | > 100000 | 91 | 72000 | 51.4 | 328 | Non-toxic | Non-toxic | Active | Non-toxic | Active | Non-toxic | Active | Active | > 80 | inactive | cytotoxicity at 24 h, 100 µM [21]: 6%; inhibition at 10 µM [20]: 43.3%; inhibition at 10 µM [23]: 51% |
| CN(CCO[N+](=O)[O-])C1(c2ccc(Oc3ccccc3)cc2)C(=O)NC(=O)NC1=O | > 100000 | 47.6 | 48500 | 44.6 | 53 | Non-toxic | Non-toxic | Active | Non-toxic | Active | Non-toxic | Active | Active | – | inactive | cytotoxicity at 24 h, 100 µM [21]: 28%; inhibition [16]: Active; inhibition [23]: inactive |
| O=C1NC(=O)C(c2ccc(Oc3ccccc3)cc2)(N2CCC(CCO)CC2)C(=O)N1 | 25200 | 12 | 30100 | – | 10 | – | – | – | – | – | – | – | – | – | – | – |
| CN(CCO)C1(c2ccc(Oc3ccccc3)cc2)C(=O)NC(=O)NC1=O | 76500 | 145 | 78500 | 34.4 | 24 | – | – | – | – | – | – | – | – | – | – | – |
| O=C1NC(=O)C(c2ccc(Oc3ccccc3)cc2)(N2CCC(CCO[N+](=O)[O-])CC2)C(=O)N1 | > 200000 | 152 | 78700 | – | 158 | Non-toxic | Non-toxic | Active | Non-toxic | Active | Non-toxic | Active | Active | – | inactive | cytotoxicity at 24 h, 200 µM [24]: 100%; inhibition at 10 µM [20]: 44.5%; inhibition [16]: Active |

Source: ChEMBL document CHEMBL2062484, “Design of barbiturate-nitrate hybrids that inhibit MMP-9 activity and secretion” (J Med Chem, 2012)
